# In ChEMBL document CHEMBL1130231, “Betidamino acid scan of the GnRH antagonist acyline” (J Med Chem, 1997):
# Target: T1, Gonadotropin-releasing hormone receptor (Rattus norvegicus, UniProt P30969)
# T1 sequence (P30969 whole entry): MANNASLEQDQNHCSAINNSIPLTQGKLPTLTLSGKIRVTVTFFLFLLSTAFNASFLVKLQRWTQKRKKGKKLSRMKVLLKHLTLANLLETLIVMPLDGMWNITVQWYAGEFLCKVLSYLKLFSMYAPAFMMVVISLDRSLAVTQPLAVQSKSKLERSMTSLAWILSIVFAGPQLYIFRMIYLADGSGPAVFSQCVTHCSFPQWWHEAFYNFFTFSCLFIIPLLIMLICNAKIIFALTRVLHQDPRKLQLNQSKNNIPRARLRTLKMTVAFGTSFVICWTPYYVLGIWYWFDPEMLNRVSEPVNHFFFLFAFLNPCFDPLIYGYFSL
# Assay: Inhibition of binding of radiolabeled histrelin to Gonadotropin-releasing hormone receptor (GnRHr) in rat pituitary gland membranes
# Format: cell membranes, Membrane
# In short: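 Rat anterior pituitary membranes (male and female glands equal numbers), homogenized in 0.32 M sucrose/aprotinin, 4000g pellet, diluted 15-fold in 10 mM Hepes, 0.2% BSA, pH 7.6. Filtration onto PEI-treated glass filters, scintillation counting. IC50 in nM, duplicate, n = 1.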
row,IC50,SMILES
1,0.3 nM,"CC(=O)Nc1ccc(C[C@H](NC(=O)[C@H](NC(=O)CO)NC(=O)[C@@H](Cc2cccnc2)NC(=O)[C@@H](Cc2ccc(Cl)cc2)NC(=O)[C@@H](Cc2ccc3ccccc3c2)NC(C)=O)C(=O)N[C@H](Cc2ccc(NC(C)=O)cc2)C(=O)N[C@@H](CC(C)C)C(=O)N[C@@H](CCCCNC(C)C)C(=O)N2CCC[C@H]2C(=O)N[C@H](C)C(N)=O)cc1 (single isomer, unassigned)"
2,280 nM,CC(=O)Nc1ccc(C[C@H](NC(=O)[C@H](CO)NC(=O)[C@@H](Cc2cccnc2)NC(=O)[C@@H](NC(=O)[C@@H](Cc2ccc3ccccc3c2)NC(C)=O)N(C)C(=O)c2ccc(Cl)cc2)C(=O)N[C@H](Cc2ccc(NC(C)=O)cc2)C(=O)N[C@@H](CC(C)C)C(=O)N[C@@H](CCCCNC(C)C)C(=O)N2CCC[C@H]2C(=O)N[C@H](C)C(N)=O)cc1 (mixture of isomers)
3,0.9 nM,CN[C@@H](NC(=O)[C@@H]1CCCN1C(=O)[C@H](CCCCNC(C)C)NC(=O)[C@H](CC(C)C)NC(=O)[C@@H](Cc1ccc(NC(C)=O)cc1)NC(=O)[C@H](Cc1ccc(NC(C)=O)cc1)NC(=O)[C@H](CO)NC(=O)[C@@H](Cc1cccnc1)NC(=O)[C@@H](Cc1ccc(Cl)cc1)NC(=O)[C@@H](Cc1ccc2ccccc2c1)NC(C)=O)C(N)=O
4,1700 nM,"CC(=O)Nc1ccc(C[C@H](NC(=O)[C@H](CO)NC(=O)[C@@H](Cc2cccnc2)NC(=O)[C@H](NC(=O)c2cnccn2)NC(=O)[C@@H](Cc2ccc3ccccc3c2)NC(C)=O)C(=O)N[C@H](Cc2ccc(NC(C)=O)cc2)C(=O)N[C@@H](CC(C)C)C(=O)N[C@@H](CCCCNC(C)C)C(=O)N2CCC[C@H]2C(=O)N[C@H](C)C(N)=O)cc1 (single isomer, unassigned)"
5,0.63 nM,"CC(=O)Nc1ccc(C[C@H](NC(=O)[C@@H](NC=O)NC(=O)[C@@H](Cc2cccnc2)NC(=O)[C@@H](Cc2ccc(Cl)cc2)NC(=O)[C@@H](Cc2ccc3ccccc3c2)NC(C)=O)C(=O)N[C@H](Cc2ccc(NC(C)=O)cc2)C(=O)N[C@@H](CC(C)C)C(=O)N[C@@H](CCCCNC(C)C)C(=O)N2CCC[C@H]2C(=O)N[C@H](C)C(N)=O)cc1 (single isomer, unassigned)"
6,1.2 nM,CC(=O)Nc1ccc(C[C@H](NC(=O)[C@H](CO)NC(=O)[C@@H](Cc2cccnc2)NC(=O)[C@H](NC(=O)[C@@H](Cc2ccc3ccccc3c2)NC(C)=O)N(C)C(=O)c2ccc(Cl)cc2)C(=O)N[C@H](Cc2ccc(NC(C)=O)cc2)C(=O)N[C@@H](CC(C)C)C(=O)N[C@@H](CCCCNC(C)C)C(=O)N2CCC[C@H]2C(=O)N[C@H](C)C(N)=O)cc1
7,0.59 nM,"CC(=O)Nc1ccc(C[C@H](NC(=O)[C@H](CO)NC(=O)[C@@H](Cc2cccnc2)NC(=O)[C@@H](Cc2ccc(Cl)cc2)NC(=O)[C@@H](Cc2ccc3ccccc3c2)NC(C)=O)C(=O)N[C@H](Cc2ccc(NC(C)=O)cc2)C(=O)N[C@@H](CC(C)C)C(=O)N[C@@H](CCCCNC(C)C)C(=O)N2CCC[C@H]2C(=O)N[C@H](NC=O)C(N)=O)cc1 (single isomer, unassigned)"
8,0.38 nM,CC(=O)Nc1ccc(C[C@H](NC(=O)[C@H](CO)NC(=O)[C@@H](Cc2cccnc2)NC(=O)[C@@H](Cc2ccc(Cl)cc2)NC(=O)[C@@H](Cc2ccc3ccccc3c2)NC(C)=O)C(=O)N[C@H](Cc2ccc(NC(C)=O)cc2)C(=O)N[C@@H](CC(C)C)C(=O)N[C@@H](CCCCNC(C)C)C(=O)N2CCC[C@H]2C(=O)N[C@@H](C)C(N)=O)cc1
9,0.3 nM,CC(=O)Nc1ccc(C[C@@H](NC(=O)[C@H](NC(=O)c2ccc(O)cc2)NC(=O)[C@H](CO)NC(=O)[C@@H](Cc2cccnc2)NC(=O)[C@@H](Cc2ccc(Cl)cc2)NC(=O)[C@@H](Cc2ccc3ccccc3c2)NC(C)=O)C(=O)N[C@@H](CC(C)C)C(=O)N[C@@H](CCCCNC(C)C)C(=O)N2CCC[C@H]2C(=O)N[C@H](C)C(N)=O)cc1
10,0.84 nM,CC(=O)Nc1ccc(C[C@H](NC(=O)[C@H](NC=O)NC(=O)[C@@H](Cc2cccnc2)NC(=O)[C@@H](Cc2ccc(Cl)cc2)NC(=O)[C@@H](Cc2ccc3ccccc3c2)NC(C)=O)C(=O)N[C@H](Cc2ccc(NC(C)=O)cc2)C(=O)N[C@@H](CC(C)C)C(=O)N[C@@H](CCCCNC(C)C)C(=O)N2CCC[C@H]2C(=O)N[C@H](C)C(N)=O)cc1
11,2 nM,CC(=O)Nc1ccc(C[C@H](NC(=O)[C@H](CO)NC(=O)[C@@H](Cc2cccnc2)NC(=O)[C@@H](Cc2ccc(Cl)cc2)NC(=O)[C@@H](Cc2ccc3ccccc3c2)NC(C)=O)C(=O)N[C@H](Cc2ccc(NC(C)=O)cc2)C(=O)N[C@@H](NC(=O)C(C)C)C(=O)N[C@@H](CCCCNC(C)C)C(=O)N2CCC[C@H]2C(=O)N[C@H](C)C(N)=O)cc1
12,5 nM,CC(=O)Nc1ccc(C[C@H](NC(=O)[C@H](CO)NC(=O)[C@@H](Cc2cccnc2)NC(=O)[C@@H](Cc2ccc(Cl)cc2)NC(=O)[C@@H](Cc2ccc3ccccc3c2)NC(C)=O)C(=O)N[C@H](Cc2ccc(NC(C)=O)cc2)C(=O)N[C@@H](NC(C)=O)C(=O)N[C@@H](CCCCNC(C)C)C(=O)N2CCC[C@H]2C(=O)N[C@H](C)C(N)=O)cc1
13,220 nM,"CC(=O)Nc1ccc(C[C@H](NC(=O)[C@H](CO)NC(=O)[C@H](NC(=O)c2ccncc2)NC(=O)[C@@H](Cc2ccc(Cl)cc2)NC(=O)[C@@H](Cc2ccc3ccccc3c2)NC(C)=O)C(=O)N[C@H](Cc2ccc(NC(C)=O)cc2)C(=O)N[C@@H](CC(C)C)C(=O)N[C@@H](CCCCNC(C)C)C(=O)N2CCC[C@H]2C(=O)N[C@H](C)C(N)=O)cc1 (single isomer, unassigned)"
14,0.43 nM,CC(=O)Nc1ccc(C[C@@H](NC(=O)[C@H](NC(=O)[C@H](CO)NC(=O)[C@@H](Cc2cccnc2)NC(=O)[C@@H](Cc2ccc(Cl)cc2)NC(=O)[C@@H](Cc2ccc3ccccc3c2)NC(C)=O)N(C)C(=O)c2ccc(NC(C)=O)cc2)C(=O)N[C@@H](CC(C)C)C(=O)N[C@@H](CCCCNC(C)C)C(=O)N2CCC[C@H]2C(=O)N[C@H](C)C(N)=O)cc1
15,> 1000 nM,"CC(=O)Nc1ccc(C[C@H](NC(=O)[C@H](CO)NC(=O)[C@@H](Cc2cccnc2)NC(=O)[C@@H](NC(=O)c2cn[nH]c2N)NC(=O)[C@@H](Cc2ccc3ccccc3c2)NC(C)=O)C(=O)N[C@H](Cc2ccc(NC(C)=O)cc2)C(=O)N[C@@H](CC(C)C)C(=O)N[C@@H](CCCCNC(C)C)C(=O)N2CCC[C@H]2C(=O)N[C@H](C)C(N)=O)cc1 (single isomer, unassigned)"
16,0.5 nM,"CC(=O)Nc1ccc(C[C@H](NC(=O)[C@H](CO)NC(=O)[C@@H](Cc2cccnc2)NC(=O)[C@@H](Cc2ccc(Cl)cc2)NC(=O)[C@@H](Cc2ccc3ccccc3c2)NC(C)=O)C(=O)N[C@H](Cc2ccc(NC(C)=O)cc2)C(=O)N[C@@H](CC(C)C)C(=O)N[C@H](C(=O)N2CCC[C@H]2C(=O)N[C@H](C)C(N)=O)N(C)C(=O)CCNC(C)C)cc1 (single isomer, unassigned)"
17,1.4 nM,"CC(=O)Nc1ccc(C[C@H](NC(=O)[C@H](CO)NC(=O)[C@@H](NC(=O)c2ccncc2)NC(=O)[C@@H](Cc2ccc(Cl)cc2)NC(=O)[C@@H](Cc2ccc3ccccc3c2)NC(C)=O)C(=O)N[C@H](Cc2ccc(NC(C)=O)cc2)C(=O)N[C@@H](CC(C)C)C(=O)N[C@@H](CCCCNC(C)C)C(=O)N2CCC[C@H]2C(=O)N[C@H](C)C(N)=O)cc1 (single isomer, unassigned)"
18,0.51 nM,CC(=O)Nc1ccc(C[C@@H](NC(=O)[C@@H](NC(=O)c2ccc(NC(C)=O)cc2)NC(=O)[C@H](CO)NC(=O)[C@@H](Cc2cccnc2)NC(=O)[C@@H](Cc2ccc(Cl)cc2)NC(=O)[C@@H](Cc2ccc3ccccc3c2)NC(C)=O)C(=O)N[C@@H](CC(C)C)C(=O)N[C@@H](CCCCNC(C)C)C(=O)N2CCC[C@H]2C(=O)N[C@H](C)C(N)=O)cc1
